From publication PMC6644362 (ACS Omega, 2018)
“And” between values parts separate entries of the source, which are not always exact repeats. Equal values may be shown once.

Experiments:
recombinant human TK2 [1] = target: T1, recombinant human TK2 (Homo sapiens, UniProt O00142); experiment: Isothermal titration calorimetry; format: binding
T1 sequence (O00142 56-265 limits assumed): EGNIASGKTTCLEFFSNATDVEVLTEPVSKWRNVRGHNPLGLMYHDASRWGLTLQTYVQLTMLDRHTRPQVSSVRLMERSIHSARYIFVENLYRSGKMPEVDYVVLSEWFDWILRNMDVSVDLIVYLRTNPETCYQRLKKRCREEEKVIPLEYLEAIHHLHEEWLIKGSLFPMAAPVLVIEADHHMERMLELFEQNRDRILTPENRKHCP
How it was run: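 Calorimetry at 25 °C used 40 μM TK2 (dTTP-bound or dTTP-free) dialysed into 10 mM Tris/HCl pH 7.9, 1 mM MgCl2. Ligands were in dialysis buffer at 1–3 mM syringe concentration, also ATPγS into enzyme–dT/dC complexes. There was one 2 μL control injection, then 24 × 8 μL injections at 500 s intervals. Blanks were ligand into buffer and buffer into enzyme. Best-fit model per ligand; Kd = 1/KB.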

[2] = target: human recombinant dC kinase (dCK) (Homo sapiens, UniProt P27707); experiment: ITC titration of ATPγS to dCK in the presence and absence of dC; format: binding
Chain of human recombinant dC kinase (dCK) (P27707 whole entry): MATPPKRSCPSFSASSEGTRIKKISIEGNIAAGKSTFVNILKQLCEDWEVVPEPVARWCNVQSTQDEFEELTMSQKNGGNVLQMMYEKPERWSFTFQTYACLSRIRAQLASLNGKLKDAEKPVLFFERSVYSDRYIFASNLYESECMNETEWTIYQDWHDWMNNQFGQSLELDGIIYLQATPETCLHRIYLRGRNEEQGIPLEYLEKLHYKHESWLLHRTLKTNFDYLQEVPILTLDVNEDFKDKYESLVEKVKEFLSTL

recombinant human TK2 [3] = target: T1, recombinant human TK2; experiment: Intrinsic tryptophan fluorescence; format: binding; conditions: for Kd / ΔFmax: mean ± SD; for fa (fractional accessibility) / Ka (quenching constant of the accessible fraction): modified Stern–Volmer equation; for fractional initial accessible fluorescence: summary of Table 2, dTTP-bound or dTTP-free TK2; for quenching of the fluorescence emission on addition of ligand: titrated to dTTP-bound or dTTP-free TK2, 0.5–4000 μM
TK2 = conditions: feedback inhibition, enzyme kinetic experiments; cited from earlier work
[4] = titrated to E–dC complex, 25 °C
[5] = titrated to E–dT complex, 25 °C
[6] = Kd (equilibrium binding constant), dTTP-bound TK2, one-site specific binding model
[7] = dTTP-bound TK2, 2 μM TK2, 21 °C
[8] = dTTP-bound TK2, one-site specific binding model
[9] = read-out: Kd (equilibrium binding constant), dTTP-bound TK2, one-site specific binding model
[10] = Kd (equilibrium binding constant), dTTP-free TK2, one-site specific binding model
[11] = dTTP-free TK2, one-site specific binding model

## Nc1ncnc2c1ncn2[C@@H]1O[C@H](CO[P@](=O)(O)O[P@](=O)(O)O[P@@](=O)(O)S)[C@@H](O)[C@H]1O [ATPγS, adenosine 5′-(gamma-thio) triphosphate]
Recombinant human TK2 [1]; Kd (dissociation constant), titrated to E–dC complex, 25 °C
  Kd: 20 µM
Recombinant human TK2 [1]; Kd (dissociation constant), titrated to E–dT complex, 25 °C
  Kd: 0.93 µM
Recombinant human TK2 [1]; [4]
  ΔG (Gibbs free energy): –0.18 ± 0.01 kcal/mol
  ΔH (enthalpy changes): –7.5 ± 0.5 kcal/mol
  ΔS (entropy changes): –24.9 cal/mol/deg
Recombinant human TK2 [1]; titrated to E–dT complex
  binding constant: 1.1 × 10^6 M^–1
Recombinant human TK2 [1]; [5]
  ΔG (Gibbs free energy): –8.2 ± 0.1 kcal/mol
  ΔH (enthalpy changes): –19.4 ± 0.8 kcal/mol
  ΔS (entropy changes): –37.6 cal/mol/deg
Recombinant human TK2 [1]; titrated with either dTTP-bound or dTTP-free TK2
  ITC heat response / specific interaction: no heat response
[2]; absence of dC
  binding to dCK alone (ITC): does not bind
[2]; presence of dC
  binding to the dCK–dC complex (ITC): bind

## Cc1cn([C@H]2C[C@H](N=[N+]=[N-])[C@@H](CO)O2)c(=O)[nH]c1=O [AZT, 3′-Azido-2′,3′-dideoxythymidine]
Recombinant human TK2 [3]; [6]
  Kd: 6.94 ± 2.78 µM
Recombinant human TK2 [3]; [7]
  fa (fractional accessibility): 0.38 ± 0.04
Recombinant human TK2 [3]; [8]
  ΔFmax: 12.77 ± 1.34
Recombinant human TK2 [3]
  fractional initial accessible fluorescence: 20–40%
  quenching of the fluorescence emission on addition of ligand: caused quenching

## Cc1cn([C@H]2C[C@H](F)[C@@H](CO)O2)c(=O)[nH]c1=O [FLT, 3′-fluoro-2′,3′-dideoxythymidine]
Recombinant human TK2 [3]; [7]
  Ka (quenching constant of the accessible fraction): 0.14 ± 0.02 μM^–1
  fa (fractional accessibility): 0.24 ± 0.04
Recombinant human TK2 [3]; [8]
  ΔFmax: 17.81 ± 0.99
Recombinant human TK2 [3]; [9]
  Kd: 6.17 ± 1.35 µM
Recombinant human TK2 [3]
  fractional initial accessible fluorescence: 20–40%
  quenching of the fluorescence emission on addition of ligand: caused quenching

## Nc1ccn([C@H]2C[C@H](O)[C@@H](CO)O2)c(=O)n1 [dC, deoxycytidine]
Recombinant human TK2 [1]; dTTP-bound enzyme, 25 °C
  ΔH (enthalpy changes): –23.4 ± 0.7 kcal/mol
  ΔS (entropy changes): –7.9 cal/mol/deg
Recombinant human TK2 [3]; [6]
  Kd: 3.35 ± 0.81 µM
Recombinant human TK2 [3]; [10]
  Kd: 5.64 ± 1.2 µM
Recombinant human TK2 [3]; [7]
  fa (fractional accessibility): 0.29 ± 0.05
Recombinant human TK2 [3]; [8]
  ΔFmax: 19.86 ± 0.94
Recombinant human TK2 [3]; dTTP-free TK2, 21 °C
  fa (fractional accessibility): 0.40 ± 0.10
Recombinant human TK2 [3]; [11]
  ΔFmax: 67.5 ± 2.9
Recombinant human TK2 [3]
  fractional initial accessible fluorescence: 20–40%
  quenching of the fluorescence emission on addition of ligand: caused quenching

## Nc1ccn([C@H]2C[C@H](O)[C@@H](COP(=O)(O)O)O2)c(=O)n1 [dCMP, deoxycytidine monophosphate]
Recombinant human TK2 [3]; [7]
  Ka (quenching constant of the accessible fraction): 0.42 ± 0.03 μM^–1
  fa (fractional accessibility): 0.21 ± 0.02
Recombinant human TK2 [3]; [8]
  ΔFmax: 19.74 ± 1.18
Recombinant human TK2 [3]; [9]
  Kd: 4.42 ± 0.99 µM
Recombinant human TK2 [3]
  fractional initial accessible fluorescence: 20–40%
  quenching of the fluorescence emission on addition of ligand: caused quenching

## Nc1ccn([C@H]2C[C@H](O)[C@@H](COP(=O)(O)OP(=O)(O)OP(=O)(O)O)O2)c(=O)n1 [dCTP, deoxycytidine triphosphate]
Recombinant human TK2 [1]; dTTP-free enzyme
  ITC heat changes in the isothermogram: no heat changes

## Cc1cn([C@H]2C[C@H](O)[C@@H](CO)O2)c(=O)[nH]c1=O [dT, thymidine]
Recombinant human TK2 [1]; ITC
  binding constant, times higher than that of dC: 5 times
  binding constant, times higher than that of dTTP: 65 times
Recombinant human TK2 [1]; ITC, dTTP-bound enzyme
  binding affinity, times higher than that of dC: 3 times
Recombinant human TK2 [1]; Kd1 (high affinity), dTTP-bound enzyme, two-site binding model
  Kd: 0.55 µM
Recombinant human TK2 [1]; dTTP-bound enzyme, 25 °C
  ΔG (Gibbs free energy): –7.1 ± 0.2 kcal/mol
  ΔH (enthalpy changes): –72.7 ± 0.2 kcal/mol
  ΔS (entropy changes): –220 cal/mol/deg
Recombinant human TK2 [1]; read-out: Kd2 (lower affinity), dTTP-bound enzyme, two-site binding model
  Kd: 6.13 µM
Recombinant human TK2 [3]; [6]
  Kd: 3.26 ± 1.01 µM
Recombinant human TK2 [3]; [10]
  Kd: 13.3 ± 1.2 µM
Recombinant human TK2 [3]; [7]
  Ka (quenching constant of the accessible fraction): 0.16 μM^–1
  fa (fractional accessibility): 0.25 ± 0.01
Recombinant human TK2 [3]; dTTP-bound TK2, modified Stern–Volmer equation
  fa, fraction of the initial fluorescence accessible: 25%
Recombinant human TK2 [3]; [8]
  ΔFmax: 21.95 ± 1.25
Recombinant human TK2 [3]; dTTP-free TK2, 21 °C
  fa (fractional accessibility): 0.17 ± 0.02
Recombinant human TK2 [3]; [11]
  ΔFmax: 69.7 ± 3.1
Recombinant human TK2 [3]
  quenching of the fluorescence emission on addition of ligand: caused quenching

## Cc1cn([C@H]2C[C@H](O)[C@@H](COP(=O)(O)O)O2)c(=O)[nH]c1=O [dTMP, deoxythymidine monophosphate]
Recombinant human TK2 [3]; [7]
  Ka (quenching constant of the accessible fraction): 0.79 ± 0.04 μM^–1
  fa (fractional accessibility): 0.21 ± 0.02
Recombinant human TK2 [3]; [8]
  ΔFmax: 16.74 ± 0.53
Recombinant human TK2 [3]; [9]
  Kd: 1.53 ± 0.28 µM
Recombinant human TK2 [3]
  fractional initial accessible fluorescence: 20–40%
  quenching of the fluorescence emission on addition of ligand: caused quenching

## Cc1cn([C@H]2C[C@H](O)[C@@H](CO[P@](=O)(O)O[P@@](=O)(O)OP(=O)(O)O)O2)c(=O)[nH]c1=O [dTTP, deoxythymidine triphosphate]
TK2
  Ki: 2.5 µM and ~2.5 µM
Recombinant human TK2 [1]; Kd (dissociation constant), dTTP-free enzyme, 25 °C, Kd = 1/KB
  Kd: 36 µM and 35.7 µM
Recombinant human TK2 [1]; dTTP-free TK2
  binding constant: 2.8 × 10^4 M^–1
Recombinant human TK2 [1]; dTTP-free enzyme, 25 °C
  ΔG (Gibbs free energy): –6.0 ± 0.1 kcal/mol
  ΔH (enthalpy changes): 237.2 ± 0.2 kcal/mol
  ΔS (entropy changes): 816 cal/mol/deg
Recombinant human TK2 [3]; [10]
  Kd: 3.64 ± 1.02 µM
Recombinant human TK2 [3]; dTTP-free TK2, 21 °C
  fa (fractional accessibility): 0.22 ± 0.01
Recombinant human TK2 [3]; [11]
  ΔFmax: 57.6 ± 2.9
Recombinant human TK2 [3]
  fractional initial accessible fluorescence: 20–40%
  quenching of the fluorescence emission on addition of ligand: caused quenching
